Compounds with a hit are over-represented: about 1.8% of the library has one in this group of screens.
M5 ag = agonists of human muscarinic M5 receptor (CHRM5). activation, % at 3 µM. 0.19% of 360,000 active. P08912. CHO-K1 hM5 cells, Fluo-8 calcium fluorescence; 0% DMSO wells, 100% maximal acetylcholine response;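 active means activation above the run's mean over test compounds plus 3 SD, cut at about 23% in these data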;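 further: signal is peak over basal fluorescence ratio across the kinetic read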
Target sequence (P08912 whole entry, looked up): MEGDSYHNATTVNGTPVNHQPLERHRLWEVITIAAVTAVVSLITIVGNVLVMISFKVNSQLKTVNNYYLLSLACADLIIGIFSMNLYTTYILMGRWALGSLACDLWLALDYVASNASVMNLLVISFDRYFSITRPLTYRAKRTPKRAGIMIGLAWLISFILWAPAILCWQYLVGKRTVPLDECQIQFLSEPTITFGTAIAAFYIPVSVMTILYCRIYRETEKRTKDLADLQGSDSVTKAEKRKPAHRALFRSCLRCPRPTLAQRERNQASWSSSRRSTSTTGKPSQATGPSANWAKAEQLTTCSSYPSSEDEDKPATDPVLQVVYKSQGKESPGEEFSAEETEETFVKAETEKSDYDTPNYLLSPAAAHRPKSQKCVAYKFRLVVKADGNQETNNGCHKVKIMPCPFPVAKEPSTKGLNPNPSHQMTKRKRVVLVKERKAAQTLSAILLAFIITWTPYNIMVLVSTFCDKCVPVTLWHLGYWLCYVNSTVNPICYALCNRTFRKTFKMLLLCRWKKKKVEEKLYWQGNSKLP
M5 PAM = CHRM5 positive allosteric modulation; 0.3% of 360,000 active; CHO-K1 hM5, Fluo-8 calcium, ACh EC20 PAM; 0% = ACh EC20, 100% = ACh EC100; P08912; activation, % at 3 µM;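 active means activation above the run cutoff, the mean activation of all test compounds plus 3 SD, cut at about 18% in these data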
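System – CHO-K1 hM5 cells · Compound – 3 µM, single dose · Incubation – compound preincubation 140 s before EC20 acetylcholine addition · Technique – Fluo-8 calcium fluorescence · Measure – Max/basal fluorescence ratio as % of EC20–EC100 ACh window · Benchmarks – low control EC20 acetylcholine (0%), high control EC100 acetylcholine (100%) · Replication – singlicate, one well per test compound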
M4 PAM = positive allosteric modulators of human muscarinic M4 receptor; activation, % at 3 µM; CHO-K1 hM4/Gqi5, Fluo-8 calcium fluorescence, ACh EC20; 0% = ACh EC20, 100% = maximal ACh; 0.4% of 360,000 active;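 active means activation above its plate's cutoff, the mean activation of sample wells plus 3 SD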
CHRM4 agonist = agonists of human muscarinic M4 receptor (CHRM4); P08173; CHO-K1 hM4/Gqi5, Fluo-8 calcium fluorescence; vehicle 0%, full acetylcholine response 100%; activation, % at 3 µM; 0.14% of 360,000 active;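 active means activation above the run mean over all test wells plus 3 SD, cut at about 32% in these data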;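 further: peak over basal fluorescence ratio per well then scaled between controls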
CHRM5 antagonist = blocks acetylcholine activation of human M5 receptor | P08912 | CHO-hM5 cells, Fluo-8 calcium fluorescence, ACh EC80 | inhibition, % at 3 µM | 0.59% of 360,000 active | AID 624040;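 active means inhibition above a per-plate cutoff, the mean of that plate's test compounds plus 3 SD, cut at about 27% in these data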
M4 antag = CHRM4 antagonism in calcium assay; P08173; CHO-hM4 cells, ACh EC80, Fluo-8 calcium fluorescence; inhibition, % at 3 µM; 0.73% of 360,000 active;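 active means inhibition above its plate's cutoff, the mean inhibition of sample wells plus 3 SD, cut at about 27% in these data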
Numbers stand for hits; . = inactive; ! = a repeat was not active.

SMILES	M5 ag	M5 PAM	M4 PAM	CHRM4 agonist	CHRM5 antagonist	M4 antag
Cc1ccc(NC(=O)CN2CCN(S(=O)(=O)c3ccc4c(c3)OCCO4)CC2)c(C)c1	.	.	.	.	.	.
Cc1ccc(Cn2cccc(NC(=O)NC3CCCCC3)c2=O)cc1	.	34	.	.	.	.
CC(=O)Nc1c(I)c(NC(C)=O)c(I)c(C(=O)O)c1I	63!	.	.	.	.	.
CNc1ncnc2c1ncn2[C@H]1CN(Cc2ccncc2)C[C@@H](CO)O1	.	.	.	.	.	.
CCOC(=O)N1CCN(C(=O)c2ccc(NC(=O)c3ccc(C)cc3)cc2)CC1	.	.	31	.	.	.
CC(C)C[C@H]1CN=C(N(C)C)N1CCc1cccc(F)c1	.	.	.	.	.	.
Cc1[nH]n(-c2ccccc2)c(=O)c1C(=O)c1ccccc1	.	20.6	.	.	.	.
CSc1nc(N)nc2c1ncn2C1OC(CO)C(O)C1O (stereo not given)	.	.	.	.	32.5	.
COc1cc(C(=O)OCc2cccc(OC)c2OC)ccc1OCC(=O)N1CCOCC1	.	.	21.8	.	.	.
Cc1ccc(C2N3CC4([N+](=O)[O-])CN2CC([N+](=O)[O-])(C3)C4(C)C)cc1 (stereo not given)	.	.	.	.	.	.
CCc1c(C)nc(SCC(N)=O)c(C#N)c1C	.	.	.	.	.	.
O=C(CS(=O)(=O)c1ccccc1)Nc1ccccn1	.	.	.	.	.	.
COc1ccc(OC)c(NC(=O)CSc2nnc3ccc(-c4ccncc4)nn23)c1	.	.	.	.	.	.
Cn1nc(C#N)c(=O)[nH]c1=O	24	63	.	.	.	.
O=C(Nc1ccc(Cl)c(Cl)c1)Nc1ccccc1NS(=O)(=O)c1cccs1	.	.	.	.	30	.
Cc1ccc(C(C(=O)NC2CCCCC2)N(CC2CCCO2)C(=O)CCCC(=O)Nc2ccccn2)cc1 (stereo not given)	.	.	.	.	.	.
Cc1cc(F)ccc1S(=O)(=O)Nc1ccc(C(=O)N2CCCCCC2)cc1	.	.	.	.	.	.
O=C(c1ccc(Br)cc1)N1CCC(C(=O)N2CCN(Cc3ccccc3)CC2)CC1	.	.	.	.	.	.
c1sc2[n+](c1C13CC4CC(CC(C4)C1)C3)CCS2	.	.	.	.	.	34
COc1cc(NC(=O)c2ccccc2)c(C)cc1NC(=O)CC(CC(=O)O)c1ccccc1 (stereo not given)	.	.	.	.	.	.
O=C(O)c1ccc(NC(=S)NC(=O)c2cccc(COc3ccccc3)c2)cc1	.	.	.	.	.	.
COc1cc(N2CCCC2)c(OC)cc1/C=C1/NC(=S)NC1=O	32	.	.	.	.	.
CC(C)(C)CNC(=O)c1cccc2c1C(=O)c1ccc(N3CCCC3)cc1S2(=O)=O	.	.	.	39	.	.
CC(=O)Nc1ccc(NC(=O)c2c(C)c(-c3ccccc3)nc3ccccc23)cc1	.	.	.	.	.	.
CCCNC(=O)Cn1c(=O)/c(=C\c2ccc(-c3ccc([N+](=O)[O-])cc3)o2)s/c1=C\C(=O)C(C)(C)C	25.3	.	.	.	.	.
SMILES	M5 ag	M5 PAM	M4 PAM	CHRM4 agonist	CHRM5 antagonist	M4 antag
COc1ccc(OC)c(C(=O)CCCC(=O)c2cc(OC)ccc2OC)c1	.	.	.	.	.	30.8
O=C(CCCc1ccccc1)Nc1nccs1	.	.	.	.	.	.
CNC(=S)NCc1ccc2[nH]c(C)cc2c1	.	18.2	.	.	.	.
COc1ccc(C2c3c(ncn(CCCO)c3=N)Oc3ccc4ccccc4c32)cc1OC (stereo not given)	.	.	11	.	.	.
Cc1cc(C)c2sc(NNC(=O)C3COc4ccccc4O3)nc2c1 (stereo not given)	.	.	16	.	.	.
CCCn1c(SC(C)C(=O)NC2CCCC(C)C2C)n[nH]c1=O (stereo not given)	.	.	.	.	.	.
Cn1nc(C(F)(F)F)c(-c2cccc(C(F)(F)F)c2)c1NC(=O)Nc1ccc(F)cc1	.	.	.	.	34.3	.
C=CC[C@H](CC(=O)N(CCO)Cc1ccccc1)C(=O)NC[C@H](OC(=O)[C@@H](CC=C)Cc1ccc(F)cc1)c1ccccc1	.	.	.	.	.	30.2
CCNc1nc(N2CCCC2)nc(N2CCCC2)n1	.	.	.	.	.	.
Cc1ccc(S(=O)(=O)N2CCC[C@H]2C(=O)OCC(=O)Nc2ccc3c(c2)OCO3)cc1	.	.	.	.	.	.
CN(C)CCN1C(=O)C(=O)/C(=C(/O)c2ccc(F)cc2)C1c1ccccc1F (stereo not given)	.	.	.	.	29.4	.
NNC1=N[C@H]2CS(=O)(=O)C[C@H]2S1	.	.	24	.	.	.
O=S1(=O)CC(N2CCN(CCO)CC2)CN1Cc1cn(Cc2ccc(F)cc2)nn1 (stereo not given)	.	.	.	.	.	.
Clc1ccc(C(CCN2CCCC2)Cc2ccccc2)cc1 (stereo not given)	.	.	.	.	.	31.8
Cc1[nH]c(=O)c(C#N)c(C)c1CCC(=O)Nc1cc(S(C)(=O)=O)ccc1Cl	.	.	20.3	.	.	.
CNc1cncc(-c2cccc(C(=O)NC3CC3)c2)n1	.	.	.	.	.	.
Cc1ccnc(NS(=O)(=O)c2ccc(NC(=O)c3ccc(S(=O)(=O)N4CCCC4)cc3)cc2)n1	.	19.4	.	.	.	.
Cc1cc(/C=C2/C(=O)N(C)C(=S)N2C)ccc1N1CCCC1	.	.	.	.	.	.
COc1ccc(NS(=O)(=O)c2ccc(C(=O)N(C)Cc3cccs3)cc2)cc1	26.1	.	.	.	.	.
CC(O)CNc1nc(N)[nH]c(=O)c1N=Nc1ccccc1 (stereo not given)	.	.	.	.	.	.
CCOC(=O)c1ccc(NC(=S)NCC(O)c2ccccc2)cc1 (stereo not given)	.	.	.	.	37.7	.
COc1cccc(CNC(=O)c2nnn(CC(=O)Nc3ccc4c(c3)OCO4)c2N)c1	.	.	.	.	.	.
